Experimental data published in ChEMBL document CHEMBL3865790, “2-(Phenylsulfonyl)quinoline N-hydroxyacrylamides as potent anticancer agents inhibiting histone deacetylase” (Eur J Med Chem, 2016).
Calls of active or inactive are those of the source. The rule behind the calls is not given here.

Legend:
[1] = Antiproliferative activity against human HL60 cells after 48 hrs by SRB assay; assay type: functional, HL-60
How it was run: (§1)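 Cells grown in RPMI 1640 with 10% FBS and antibiotics, then seeded in medium with 5% FBS. A T0 plate was fixed with 10% TCA at 24 h. Remaining cells were exposed to compound or DMSO for 48 h, TCA-fixed, and stained with 0.4% SRB in 1% acetic acid. Dye was solubilized in 10 mM Trizma base and read at 515 nm.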

[2] = Antiproliferative activity against human HCT116 cells after 48 hrs by SRB assay; assay type: functional, HCT-116; how it was run: as §1
[3] = Antiproliferative activity against human PC3 cells after 48 hrs by SRB assay; assay type: functional, PC-3; how it was run: as §1
[4] = Antiproliferative activity against human A549 cells after 48 hrs by SRB assay; assay type: functional; how it was run: as §1
[5] = molecular target: T1, Protein deacetylase HDAC6 (Homo sapiens, UniProt Q9UBN7); experiment: Inhibition of full length recombinant human HDAC6 expressed in baculovirus expression system assessed as release of 7-amino-4-methylcoumarin by fluorogenic assay
T1 sequence (Q9UBN7 whole entry): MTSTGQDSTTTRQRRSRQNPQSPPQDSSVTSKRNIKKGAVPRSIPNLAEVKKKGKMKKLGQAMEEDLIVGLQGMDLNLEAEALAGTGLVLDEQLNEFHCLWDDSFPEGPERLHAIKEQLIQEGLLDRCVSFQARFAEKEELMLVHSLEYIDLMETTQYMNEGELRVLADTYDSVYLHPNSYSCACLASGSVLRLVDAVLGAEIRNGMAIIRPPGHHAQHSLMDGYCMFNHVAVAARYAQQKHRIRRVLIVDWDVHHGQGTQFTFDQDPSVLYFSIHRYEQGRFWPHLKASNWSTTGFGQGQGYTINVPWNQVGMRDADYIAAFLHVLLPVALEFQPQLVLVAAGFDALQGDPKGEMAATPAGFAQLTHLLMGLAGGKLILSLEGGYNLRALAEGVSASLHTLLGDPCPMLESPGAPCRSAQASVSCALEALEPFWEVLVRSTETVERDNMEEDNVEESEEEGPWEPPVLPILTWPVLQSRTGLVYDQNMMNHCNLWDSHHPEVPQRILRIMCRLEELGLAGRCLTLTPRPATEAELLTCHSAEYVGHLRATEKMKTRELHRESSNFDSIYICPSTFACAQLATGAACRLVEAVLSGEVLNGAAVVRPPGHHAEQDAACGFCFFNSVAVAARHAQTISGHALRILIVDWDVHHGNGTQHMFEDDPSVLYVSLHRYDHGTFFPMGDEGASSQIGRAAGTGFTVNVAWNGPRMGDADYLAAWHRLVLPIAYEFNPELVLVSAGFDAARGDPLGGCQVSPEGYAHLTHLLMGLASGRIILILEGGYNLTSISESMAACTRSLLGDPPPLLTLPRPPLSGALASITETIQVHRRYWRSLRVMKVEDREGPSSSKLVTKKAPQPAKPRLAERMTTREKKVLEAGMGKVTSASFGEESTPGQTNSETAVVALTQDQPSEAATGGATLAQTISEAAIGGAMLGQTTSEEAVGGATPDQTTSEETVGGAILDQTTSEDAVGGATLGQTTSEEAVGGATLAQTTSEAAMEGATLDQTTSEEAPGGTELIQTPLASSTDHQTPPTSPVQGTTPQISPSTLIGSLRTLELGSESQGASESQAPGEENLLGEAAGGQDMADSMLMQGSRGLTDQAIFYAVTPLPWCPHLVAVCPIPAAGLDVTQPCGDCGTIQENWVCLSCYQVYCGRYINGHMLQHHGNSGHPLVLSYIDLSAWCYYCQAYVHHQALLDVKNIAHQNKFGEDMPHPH

HCT-116 [6] = conditions: Homo sapiens, at 0.3 µM
PC-3 = conditions: Homo sapiens, at 0.3 µM
Histone deacetylase 1 = Histone deacetylase 1 (Homo sapiens, UniProt Q13547); experiment: Inhibition of C-terminal His/FLAG-tagged full length recombinant human HDAC1 expressed in baculovirus expression system assessed as release of 7-amino-4-methylcoumarin by fluorogenic assay
Sequence of Histone deacetylase 1 (Q13547 whole entry): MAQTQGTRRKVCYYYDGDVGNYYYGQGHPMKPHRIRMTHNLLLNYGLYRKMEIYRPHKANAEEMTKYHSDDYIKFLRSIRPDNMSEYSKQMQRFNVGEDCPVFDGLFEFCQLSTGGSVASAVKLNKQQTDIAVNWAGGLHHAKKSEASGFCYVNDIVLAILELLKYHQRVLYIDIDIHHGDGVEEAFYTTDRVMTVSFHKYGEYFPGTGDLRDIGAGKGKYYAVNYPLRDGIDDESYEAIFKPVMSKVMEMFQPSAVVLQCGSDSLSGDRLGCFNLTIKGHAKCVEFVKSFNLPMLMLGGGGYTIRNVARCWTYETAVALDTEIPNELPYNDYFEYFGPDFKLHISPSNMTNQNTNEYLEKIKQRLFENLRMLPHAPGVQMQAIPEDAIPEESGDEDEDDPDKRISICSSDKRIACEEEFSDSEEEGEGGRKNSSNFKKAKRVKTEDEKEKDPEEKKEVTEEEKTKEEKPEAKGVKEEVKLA

Histone deacetylase 2 = Histone deacetylase 2 (Homo sapiens, UniProt Q92769); experiment: Inhibition of full length recombinant human HDAC2 expressed in baculovirus expression system assessed as release of 7-amino-4-methylcoumarin by fluorogenic assay
Sequence of Histone deacetylase 2 (Q92769 whole entry): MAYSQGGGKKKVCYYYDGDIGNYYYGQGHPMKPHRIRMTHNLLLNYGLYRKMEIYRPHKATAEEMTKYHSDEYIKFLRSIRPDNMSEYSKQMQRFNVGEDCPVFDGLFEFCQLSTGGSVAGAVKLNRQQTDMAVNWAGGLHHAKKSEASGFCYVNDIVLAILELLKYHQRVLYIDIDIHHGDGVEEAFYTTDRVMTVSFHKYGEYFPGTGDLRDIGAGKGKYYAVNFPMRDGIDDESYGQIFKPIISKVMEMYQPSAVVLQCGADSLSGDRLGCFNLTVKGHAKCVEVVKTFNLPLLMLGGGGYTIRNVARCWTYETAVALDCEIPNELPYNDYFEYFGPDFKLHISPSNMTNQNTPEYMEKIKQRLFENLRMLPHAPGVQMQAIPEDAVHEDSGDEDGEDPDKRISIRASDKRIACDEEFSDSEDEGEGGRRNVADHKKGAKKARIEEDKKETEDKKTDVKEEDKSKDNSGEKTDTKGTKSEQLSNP

Histone deacetylase 8 = molecular target: T2, Histone deacetylase 8 (Homo sapiens, UniProt Q9BY41); experiment: Inhibition of His-tagged full length recombinant human HDAC8 expressed in baculovirus expression system assessed as release of 7-amino-4-methylcoumarin by fluorogenic assay
T2 sequence (Q9BY41 whole entry): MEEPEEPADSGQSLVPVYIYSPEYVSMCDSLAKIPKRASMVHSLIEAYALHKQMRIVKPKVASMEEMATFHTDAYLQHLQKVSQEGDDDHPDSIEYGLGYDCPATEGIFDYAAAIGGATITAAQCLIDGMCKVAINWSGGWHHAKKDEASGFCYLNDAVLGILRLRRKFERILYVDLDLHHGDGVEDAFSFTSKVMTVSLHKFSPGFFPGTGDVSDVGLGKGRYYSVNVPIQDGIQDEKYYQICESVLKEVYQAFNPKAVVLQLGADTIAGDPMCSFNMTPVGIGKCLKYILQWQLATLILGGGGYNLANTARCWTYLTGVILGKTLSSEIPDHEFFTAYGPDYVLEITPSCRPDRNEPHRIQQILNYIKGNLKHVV

HCT-116 [7] = experiment: Antitumor activity in human HCT116 cells xenografted in nude mouse assessed as tumor growth inhibition administered daily through oral route; assay type: functional, cell-based
How it was run: (§2)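 Male nude mice, 8 weeks old, implanted s.c. in the right flank with 1 x 10^7 log-phase HCT116 cells in PBS. Four groups of 7 received vehicle, 50 or 100 mg/kg test compound, or 200 mg/kg reference p.o. daily to endpoint, dosed at 10 mL/kg scaled to body weight. Tumor volume was taken as (w² × l)/2, and mice were monitored for adverse effects.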

[8] = Antitumor activity against human HCT116 cells xenografted in nude mouse assessed as tumor growth inhibition at 50 mg/kg, po qd; assay type: functional; conditions: HCT-116, po, read-out: TGI; how it was run: as §2
[9] = Antitumor activity against human HCT116 cells xenografted in nude mouse assessed as tumor growth inhibition at 100 mg/kg, po qd; assay type: functional; conditions: HCT-116, po, read-out: TGI; how it was run: as §2
Mus musculus [10] = experiment: Toxicity in nude mouse xenografted with human HCT116 cells assessed as change in body weight at 50 to 100 mg/kg, po qd; assay type: organism-based, HCT-116; conditions: in vivo
Mus musculus [11] = experiment: Toxicity in nude mouse xenografted with human HCT116 cells assessed as change in body weight at 200 mg/kg, po qd; assay type: organism-based, HCT-116; conditions: in vivo

| SMILES | GI50 ([1]; Homo sapiens, HL-60, 48 h) [nM] | GI50 ([2]; Homo sapiens, HCT-116, 48 h) [nM] | GI50 ([3]; Homo sapiens, PC-3, 48 h) [nM] | GI50 ([4]; Homo sapiens, A549, 48 h) [nM] | also measured |
| --- | --- | --- | --- | --- | --- |
| COc1ccc(S(=O)(=O)c2nc3ccccc3cc2/C=C/C(=O)NO)cc1 | > 10000 | > 10000 | > 10000 | > 10000 |  |
| COc1ccc(S(=O)(=O)c2ccc3cc(/C=C/C(=O)NO)ccc3n2)cc1 | 1140 | 1390 | 1350 | 4750 |  |
| COc1ccc2nc(S(=O)(=O)c3cccc(/C=C/C(=O)NO)c3)ccc2c1 | 720 | 240 | 280 | 350 |  |
| O=C(/C=C/c1cccc(S(=O)(=O)c2ccc3cccc(Cl)c3n2)c1)NO | 2640 | 1310 | 1350 | 1420 |  |
| O=C(/C=C/c1cccc(S(=O)(=O)Nc2ccccc2)c1)NO [BELINOSTAT] | 1090 | 130 | 390 | 780 | IC50 [5]: 50 nM; inhibition (HCT-116 [6]): Active; inhibition (PC-3): Active |
| O=C(/C=C/c1ccc(S(=O)(=O)c2ccc3ccccc3n2)cc1)NO | 800 | 310 | 490 | 880 |  |
| COc1ccc(S(=O)(=O)c2ccc3cccc(/C=C/C(=O)NO)c3n2)cc1 | 1170 | 310 | 790 | 1320 |  |
| O=C(/C=C/c1cccc(S(=O)(=O)c2ccc3cccc(F)c3n2)c1)NO | 720 | 440 | 320 | 640 | IC50 (Histone deacetylase 1): 5.74 nM; IC50 (Histone deacetylase 2): 15 nM; IC50 [5]: 5.89 nM; IC50 (Histone deacetylase 8): 200 nM; inhibition (HCT-116 [6]): Active; inhibition (PC-3): Active |
| COc1ccc(S(=O)(=O)c2ccc3c(/C=C/C(=O)NO)cccc3n2)cc1 | > 10000 | > 10000 | > 10000 | > 10000 |  |
| O=C(/C=C/c1cccc(S(=O)(=O)c2ccc3ccccc3n2)c1)NO | 290 | 80 | 150 | 270 | IC50 (Histone deacetylase 1): 14 nM; IC50 (Histone deacetylase 2): 11.5 nM; IC50 [5]: 15 nM; IC50 (Histone deacetylase 8): 130 nM; TGI (HCT-116 [7]): Dose-dependent effect; inhibition in vivo at 50 mg/kg [8]: 32.2%; inhibition in vivo at 100 mg/kg [9]: 58.8%; Activity (Mus musculus [10]): Non-Toxic; inhibition (HCT-116 [6]): Active; inhibition (PC-3): Active |
| COc1ccc(S(=O)(=O)c2ccc3ccc(/C=C/C(=O)NO)cc3n2)cc1 | 830 | 240 | 1010 | 1510 |  |
| O=C(CCCCCCC(=O)Nc1ccccc1)NO [VORINOSTAT] |  |  |  |  | GI50 [1]: 1740 nM; GI50 [2]: 150 nM; GI50 [3]: 730 nM; GI50 [4]: 1020 nM; Activity (Mus musculus [11]): Non-Toxic |
| O=C(/C=C/c1cccc(S(=O)(=O)c2ccc3cc(Cl)ccc3n2)c1)NO | 1330 | 920 | 760 | 1010 |  |
| O=C(/C=C/c1cccc(C(=O)c2ccc3ccccc3n2)c1)NO | 1230 | 350 | 470 | 840 |  |
| O=C(/C=C/c1cccc(S(=O)(=O)c2ccccn2)c1)NO | 1980 | 1480 | 2650 | 1710 |  |
| O=C(/C=C/c1ccc(C(=O)c2ccc3ccccc3n2)cc1)NO | 1150 | 360 | 560 | 1130 |  |
